{"data": "Measured values of several laboratories", "medium": "plasma", "note": "Protocols differ between the studies behind these lines."}
{"SMILES": "C[C@@H](O)[C@@H]1NC(=O)CNC(=O)[C@H](Cc2c[nH]cn2)NC(=O)[C@H](Cc2c[nH]c3ccccc23)NC(=O)[C@H](CC(N)=O)NC(=O)CNC(=O)C[C@@H](C(=O)N[C@@H](Cc2c[nH]c3ccccc23)C(=O)N[C@@H](Cc2ccccc2)C(=O)N[C@@H](Cc2ccccc2)C(=O)N[C@@H](CC(N)=O)C(=O)N[C@@H](Cc2ccc(O)cc2)C(=O)N[C@@H](Cc2ccc(O)cc2)C(=O)N[C@@H](Cc2c[nH]c3ccccc23)C(=O)O)NC(=O)[C@@H]2CCCN2C(=O)[C@H](CO)NC1=O", "system": "mouse", "setting": "intravenous, 3 mg/kg", "measurement": "clearance", "value": "1.34 mL/min/kg"}
{"SMILES": "CC[C@H](C)[C@H](NC(=O)[C@H](Cc1ccccc1)NC(=O)[C@H](CCC(=O)O)NC(=O)[C@H](CCCCN)NC(=O)[C@H](C)NC(=O)[C@H](C)NC(=O)[C@H](CCC(N)=O)NC(=O)CNC(=O)[C@H](CCC(=O)O)NC(=O)[C@H](CC(C)C)NC(=O)[C@H](Cc1ccc(O)cc1)NC(=O)[C@H](CO)NC(=O)[C@H](CO)NC(=O)[C@@H](NC(=O)[C@H](CC(=O)O)NC(=O)[C@H](CO)NC(=O)[C@@H](NC(=O)[C@H](Cc1ccccc1)NC(=O)[C@@H](NC(=O)CNC(=O)[C@H](CCC(=O)O)NC(=O)[C@H](C)NC(=O)N(N)Cc1c[nH]cn1)[C@@H](C)O)[C@@H](C)O)C(C)C)C(=O)N[C@@H](C)C(=O)N[C@@H](Cc1c[nH]c2ccccc12)C(=O)N[C@@H](CC(C)C)C(=O)N[C@H](C(=O)N[C@@H](CCCNC(=N)N)C(=O)NCC(=O)N[C@@H](CCCNC(=N)N)C(=O)NCC(=O)O)C(C)C", "system": "male CD-1 mouse", "setting": "intravenous, 1 mg/kg, single dose", "measurement": "C0", "value": "37700 ng/mL"}
{"SMILES": "CC(C)[C@]12O[C@H]1[C@@H]1O[C@]13[C@]1(O[C@H]1C[C@H]1C4=C(CC[C@@]13C)C(=O)OC4)[C@@H]2O", "system": "SCID mouse", "setting": "intravenous, 0.6 mg/kg", "measurement": "clearance", "value": "20.5 mL/min/kg"}
{"SMILES": "N=C(N)NCCC[C@H](NC(=O)[C@H](Cc1ccccc1)NC(=O)[C@H](CCC(N)=O)NC(=O)OCc1ccccc1)C(=O)c1nccs1", "system": "female C57BL/6 mouse", "setting": "intravenous, 5 mg/kg", "measurement": "clearance", "value": "70.2 mL/min/kg"}
{"SMILES": "CC(C)=CCC[C@](C)(O[C@@H]1O[C@H](CO)[C@@H](O)[C@H](O)[C@H]1O)[C@H]1CC[C@]2(C)[C@@H]1[C@H](O)C[C@@H]1[C@@]3(C)CC[C@H](O)C(C)(C)[C@@H]3CC[C@]12C", "system": "mouse", "setting": "intravenous, 2 mg/kg", "measurement": "clearance", "value": "0.46 L/h"}
{"SMILES": "CC[C@H](C)[C@@H]1NC(=O)[C@@H]2CCCN2C(=O)[C@H](CC(C)C)NC(=O)[C@H](CC(C)C)NC(=O)CNC(=O)[C@@H](NC(=O)[C@@H](NC(=O)[C@H](CC(=O)O)NC(=O)CNC(=O)[C@@H](NC(=O)[C@H](C)NC(=O)CNC(=O)[C@H](CCCCN)NC(=O)[C@H](CC(C)C)NC(=O)[C@H](CC(C)C)NC(=O)[C@H](CCCCN)NC(=O)CNC(=O)[C@@H](NC(=O)[C@@H](N)CC(C)C)C(C)C)C(C)C)C(C)C)CSSC[C@@H](C(=O)O)NC1=O", "system": "female C57BL/6 mouse", "setting": "intravenous, 10 mg/kg, single dose", "measurement": "C0", "value": "3190 ng/mL"}
{"SMILES": "CC[C@H](C)CCCCC(=O)N[C@@H](CCN)C(=O)N[C@H](C(=O)N[C@@H](CCN)C(=O)N[C@H]1CCNC(=O)[C@H]([C@@H](C)O)NC(=O)[C@H](CCN)NC(=O)[C@H](CCN)NC(=O)[C@H](CC(C)C)NC(=O)[C@@H](CC(C)C)NC(=O)[C@H](CCN)NC1=O)[C@@H](C)O", "system": "male Sprague-Dawley rat", "setting": "subcutaneous, 10 mg/kg", "measurement": "Tmax", "value": "2.67 h"}
{"SMILES": "CC(=O)c1c(C)c2cnc(Nc3ccc(C4CCN(CCS(C)(=O)=O)CC4)cn3)nc2n(C2CCCC2)c1=O", "system": "male beagle dog", "setting": "oral, 6 mg/kg, multiple doses", "measurement": "Cmax", "value": "98.5 ng/mL"}
